# A selection: hits, their analogues and other compounds. The true share with any hit is near 2.4%.
# SIAE primary: blocks human sialic acid acetylesterase | Q9HAT2 | SIAE FP-Rh probe binding, fluorescence polarization | inhibition, % at 9.66 µM | 370,000 tested, 0.69% active;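 active = inhibition above a cutoff: mean of compounds within the control limits plus 3 SD of those, cut at about 17% in these data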;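 note: 0% = plate median of compound wells and 100% = probe without SIAE protein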
# Target sequence (Q9HAT2 whole entry, looked up): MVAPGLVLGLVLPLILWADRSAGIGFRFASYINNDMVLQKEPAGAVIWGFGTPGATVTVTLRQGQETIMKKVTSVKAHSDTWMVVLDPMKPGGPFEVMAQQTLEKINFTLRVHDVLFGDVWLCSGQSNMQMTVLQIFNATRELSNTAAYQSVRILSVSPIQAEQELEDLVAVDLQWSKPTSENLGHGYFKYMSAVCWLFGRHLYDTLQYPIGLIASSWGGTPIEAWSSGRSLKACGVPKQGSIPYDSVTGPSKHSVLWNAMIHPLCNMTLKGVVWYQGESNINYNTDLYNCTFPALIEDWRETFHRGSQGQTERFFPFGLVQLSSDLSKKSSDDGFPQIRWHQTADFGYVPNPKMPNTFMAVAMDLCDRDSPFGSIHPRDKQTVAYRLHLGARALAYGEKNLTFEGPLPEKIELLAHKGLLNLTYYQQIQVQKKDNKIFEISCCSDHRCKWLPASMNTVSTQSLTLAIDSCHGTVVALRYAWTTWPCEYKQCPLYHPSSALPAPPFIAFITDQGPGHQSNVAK
# mABHD4 FP: inhibitors of mouse ABHD4. inhibition, % at 8.92 µM. purified mABHD4, FP-Rh probe fluorescence polarization. Q8VD66. 370,000 tested, 0.54% active;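 active = inhibition exceeding the mean over every tested compound plus 3 SD, cut at about 30% in these data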;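 note: 0% = plate median of compound wells and 100% = S159A mutant with DMSO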
#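 assay system = mABHD4 protein | compound dosing = single nominal dose of 8.92 µM, 0.89% DMSO final | read-out basis = percent inhibition of probe binding, normalized to plate controls | schedule = Enzyme–compound pre-incubation 45 min, then probe 60 min, both 25 °C | detection = fluorescence polarization, excitation 525 nm, emission 598 nm, BODIPY TMR filters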
# HTRA1 inh: blocks human HTRA1 serine peptidase. Q92743. recombinant HTRA1, FP-rhodamine activity-based probe, fluorescence polarization. inhibition, % at 5.96 µM. 340,000 tested, 0.5% active; in the data active = inhibition above about 36%;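 note: 0% = enzyme with DMSO and 100% = wells lacking enzyme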
# PRMT1 inh: blocks human protein arginine methyltransferase 1 | Q99873 | recombinant PRMT1, activity-based probe fluorescence polarization | inhibition, % at 2.79 µM | 370,000 tested, 1.3% active | AID 652257;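 active = inhibition above about 21% made by adding two undisclosed values, limit read from the data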
# JMJD2C inh: blocks human GASC-1 demethylase activity; GST-JMJD2C(1-420) H3K9me3 demethylation, DELFIA europium; 330,000 tested, 0.069% active; AID 2099; inhibition, % at 2.35 µM;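 active = more than half of a compound's replicate wells show inhibition beyond 50%, single wells judged on their own value; inconclusive = some, but no more than half, of replicates pass 50% inhibition; inactive = no replicate passes 50% inhibition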;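 note: signal counts dimethyl H3K9 product captured on neutravidin plate; 0% = median of DMSO wells and 100% = 0.3 times that DMSO median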
# Active calls of the source: *; ? = inconclusive; · = not tested or not shown.
SMILES,SIAE primary,mABHD4 FP,HTRA1 inh,PRMT1 inh,JMJD2C inh
COc1ccc(N2CCN(C(=O)CSc3nnc(-c4ccco4)n3C)CC2)cc1,0,-3,·,-1,64*
CCc1cc2c(SCC(=O)N3CCN(C(=O)c4cccs4)CC3)ncnc2s1,8,3,-3,0,·
CN(CCc1ccccc1)C(=O)c1[nH]c(C(F)(F)F)nc1-c1ccccc1,0,-3,·,-5,·
CCOC(=O)c1c(-c2ccc(C)o2)csc1NC(=O)COC(=O)c1cccs1,-4,-8,-32,2,-12
CCOC(=O)C1=C(C)N=c2s/c(=C3/C(=O)Nc4ccccc43)c(=O)n2C1c1ccc(C)cc1 (stereo not drawn),-31,-13,-11,23*,-10
Nc1ccc(S(=O)(=O)Nc2nccs2)cc1N=Nc1ccccc1[N+](=O)[O-],5,15,8,25*,·
COc1ccc(C(=O)N2CCCC(C)(C(=O)NS(=O)(=O)C3CC3)C2)cc1 (stereo not drawn),3,-9,·,-2,·
Cc1occc1-c1nnc(SCC(=O)Nc2ccncc2)n1-c1ccccc1,2,1,·,12,·
COc1ccc(Cn2ccc3ccc(-c4ccc5ccn(C(=O)c6cccc(OC)c6)c5c4)cc32)cc1,-8,-10,·,-4,·
N=c1n(CC(=O)c2cccc([N+](=O)[O-])c2)c2ccccc2n1Cc1ccccc1,1,0,-8,0,61*
CCc1cccc2cc3c(N)c(C(=O)Nc4ccc(S(=O)(=O)N5CCCC5)cc4)sc3nc12,27*,7,-4,20,-5
CCc1ccc(C2CC(=O)N3CN(c4ccccc4)CSC3=C2C#N)cc1 (stereo not drawn),1,3,-19,19,3
O=C1NN(c2ccccc2)C(=O)/C1=C\c1ccccc1OCC(=O)N1CCOCC1,9,2,1,21*,-50
CC(=O)OCC1=C(C(=O)O)N2C(=O)[C@@H](NC(=O)Cc3cccs3)[C@H]2SC1,-1,8,-5,11,25
O=C1CCC[C@H]2C[C@H](NCc3ccccc3F)CC[C@]23CCCN13,-2,-3,·,1,·
C=CCn1c(SCC(=O)Nc2ccc(CCCC)cc2)nnc1-c1ccc(Cl)cc1,0,0,·,6,·
C[C@@H]1CN([C@@H](C)CO)C(=O)CCCn2cc(nn2)CO[C@H]1CN(C)C(=O)Nc1cccc(Oc2ccccn2)c1,0,-2,·,-1,·
CCOC(=O)c1ccc(C#Cc2ccc3c(c2)C(C)(C)CCS3)nc1,-4,-5,·,5,·
CCc1nc2ccc(C(=O)Nc3cc(-c4ccccc4)ccc3OC)cn2c1N(C)Cc1ccc(Cl)cc1,-4,4,·,-4,·
Nc1c(C(=O)NC2CC2)sc2nc3c(c(-c4ccco4)c12)CC/C3=C/c1ccco1,·,·,54*,·,40
CN(C)CCCn1c(SCC(=O)N2CC(=O)Nc3ccccc32)nc2ccccc2c1=O,-4,-1,3,21*,-2
Cc1nc2sc(C(=O)NC3CC3)c(N)c2c(C)c1Cl,3,3,·,6,·
Cc1cc(N)ccc1N1CCCC1,·,·,82*,·,15
CCN1C=CC2=C(C#N)C(N)C(C#N)(C#N)C(c3ccccc3C(F)(F)F)C2C1 (stereo not drawn),6,15,-2,22*,2
Cc1ccc(CCNc2ccc3ccccc3c2)cn1,0,5,1,23*,1
SMILES,SIAE primary,mABHD4 FP,HTRA1 inh,PRMT1 inh,JMJD2C inh
CCCNC(=O)c1ccc(N2CCC3(CC2)CC(c2cccc(Br)c2)=NO3)c(NC(=O)c2ccc(Cl)c([N+](=O)[O-])c2)c1,-7,1,-12,1,-12
NC(=S)NN=CCn1cc([N+](=O)[O-])c(=O)[nH]c1=O,4,5,4,24*,·
Cc1[nH][nH]c(=O)c1C(c1ccc(-c2ccc(F)cc2)o1)c1c(C)[nH][nH]c1=O,4,5,1,22*,-6
Cc1nc2c(=O)[nH]c(=S)n(C)c2nc1C,-3,8,3,23*,2
Cc1ccccc1NC(=O)c1c(C)[nH]c(=S)c(C#N)c1-c1ccco1,-6,-8,-15,24*,3
O=C(Cc1cn(Cc2ccccc2)c2ccccc12)Nc1ccc(Oc2cccnc2)cc1,-7,-9,·,2,·
O=C(CCN1CCC(c2ccccc2)C1)c1ccccc1 (stereo not drawn),·,·,0,·,-8
CC(C)(C)N1Cc2nnn(Cc3ccccc3)c2-c2ccccc2S1(=O)=O,-2,2,·,2,·
O=[N+]([O-])c1ccc(Cl)c(CN2CCN(c3ncc(Cc4ccccc4)cn3)CC2)c1,9,-1,·,6,·
CCOC(=O)C1=C(C)n2c(s/c(=C3\C(=O)Nc4ccccc43)c2=O)=NC1c1ccc(OC)cc1 (stereo not drawn),-24,-15,-10,24*,28
CC(=O)NC1C(=O)N=C(SC(C)C(=O)Nc2cccc(Cl)c2)NC1=O (stereo not drawn),-7,1,5,22*,18
CCN(CC(=O)Nc1ccc(NC(C)=O)cc1)C(=O)/C=C/c1ccc(C)o1,-4,1,9,24*,13
Cc1ccc(NC(=O)CN(C)Cc2c(O)ccc3ccccc23)cc1,-6,5,·,21*,-2
C=CCN=Cc1sc2ccc(OCC)cc2c1O,-3,1,·,24*,-4
COc1ccc(S(=O)(=O)N2CCN(c3cnccn3)CC2)cc1OC,1,-4,1,21*,2
COc1cc(C(c2c(C(=O)O)[nH]c3ccccc23)c2c(C(=O)O)[nH]c3ccccc23)ccc1OCc1ccccc1,7,50*,20,-1,-32
CCOC(=O)N1CCN(C(=O)C[C@@H]2C[C@@]3(C(=O)OCC)CCCC=C3N(CCC3=CCCCC3)C2=O)CC1,6,0,·,5,·
O=C(NCc1cccc(F)c1)C1CCN(S(=O)(=O)Cc2ccccc2)CC1,3,0,0,0,73*
COc1ccc(Nc2nnc(-c3ccc4c(c3)OCO4)o2)cc1,0,6,·,24*,·
Cn1c(SCc2ccc(F)cc2)nnc1-c1cnccn1,-4,3,2,2,-5
COc1cc(/C=C2\SC(c3ccc(C)cc3)=NC2=O)ccc1O,-5,-1,23,29*,2
O=C(C1CCCCC1)n1ccc2ccc(-c3ccc4ccn(Cc5ccccc5)c4c3)cc21,-3,7,·,0,·
COC(=O)[C@H]1C[C@@]2(N3CCCCC3)c3ccccc3N[C@H]2N1S(=O)(=O)c1ccc([N+](=O)[O-])cc1,1,8,·,5,·
